# Measured values published in paper PMC12591375 (British journal of pharmacology, 2022).
# Read-outs that look alike come from different tables or passages of the source. Marks after values point to notes of the source that are not given here.
# Key:
# CB2 D356A/D359A [1] = biological target: T1, CB2 D356A/D359A (Homo sapiens, UniProt P34972, D356A/D359A/Q63R); experiment: G protein dissociation BRET assay, CB2 D356A/D359A; type: cell-based
# CB2 [2] = biological target: T2, CB2 (Homo sapiens, UniProt P34972, Q63R); experiment: β-arrestin 1 translocation real-time BRET assay; type: cell-based; conditions: HEK 293 cells
# T2 sequence (P34972 whole entry Q63R): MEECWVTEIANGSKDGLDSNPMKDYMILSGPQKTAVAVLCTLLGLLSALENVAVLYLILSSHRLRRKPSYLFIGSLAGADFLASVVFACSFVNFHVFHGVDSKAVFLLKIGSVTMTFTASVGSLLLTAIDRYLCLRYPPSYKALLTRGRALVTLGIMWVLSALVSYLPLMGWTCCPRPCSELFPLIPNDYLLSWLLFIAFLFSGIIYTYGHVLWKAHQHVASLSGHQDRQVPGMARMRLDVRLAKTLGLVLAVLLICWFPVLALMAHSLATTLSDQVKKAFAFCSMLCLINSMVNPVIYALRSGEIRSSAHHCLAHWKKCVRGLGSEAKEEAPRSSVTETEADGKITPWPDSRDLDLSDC
# [3] = biological target: T3, CB2 D351A/D354A/D356A/D359A (Homo sapiens, UniProt P34972, D351A/D354A/D356A/D359A/Q63R); experiment: β-arrestin 2 translocation BRET assay, CB2 D351A/D354A/D356A/D359A mutant; type: cell-based; conditions: for Span, β-arrestin 2 translocation, CB2 D351A/D354A/D356A/D359A: HEK 293 cells
# T3 sequence (P34972 whole entry Q63R/D351A/D354A/D356A/D359A): as the sequence (P34972 whole entry Q63R) above, with D351A, D354A, D356A, D359A counted along it
# CB2 D356A/D359A [4] = biological target: T1, CB2 D356A/D359A; experiment: β-arrestin 2 translocation BRET assay, CB2 D356A/D359A mutant; type: cell-based; conditions: for Span, β-arrestin 2 translocation, CB2 D356A/D359A: HEK 293 cells
# [5] = biological target: T3, CB2 D351A/D354A/D356A/D359A; experiment: G protein dissociation BRET assay, CB2 D351A/D354A/D356A/D359A; type: cell-based; conditions: HEK 293 cells
# Wild-type CB2 = Wild-type CB2 (Homo sapiens, UniProt P34972, Q63R); experiment: G protein dissociation BRET assay, wild-type CB2; type: cell-based
# Sequence of Wild-type CB2 (P34972 whole entry Q63R): as the sequence (P34972 whole entry Q63R) above
# CB2 [6] = biological target: T2, CB2; experiment: β-arrestin 2 translocation real-time BRET assay, wild-type CB2; type: cell-based; conditions: for Span, β-arrestin 2 translocation to CB2 / Span, β-arrestin 2 translocation, wild-type CB2: HEK 293 cells
# CB2 D351A/D354A [7] = biological target: T4, CB2 D351A/D354A (Homo sapiens, UniProt P34972, D351A/D354A/Q63R); experiment: G protein dissociation BRET assay, CB2 D351A/D354A; type: cell-based
# T4 sequence (P34972 whole entry Q63R/D351A/D354A): as the sequence (P34972 whole entry Q63R) above, with D351A, D354A counted along it
# CB2 D351A/D354A [8] = biological target: T4, CB2 D351A/D354A; experiment: β-arrestin 2 translocation BRET assay, CB2 D351A/D354A mutant; type: cell-based; conditions: for Span, β-arrestin 2 translocation, CB2 D351A/D354A: HEK 293 cells
# endogenous GRK2/3 = type: cell-based, human; conditions: 30-μM compound 101, 30 min
# Procedure, shortened: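 HEK 293 cells PEI-transfected with mem-Citrine-SH3, Rluc8-β-arrestin 2, HA-hCB2 and empty vector, then replated on PDL. Equilibrated ~30 min in phenol red-free DMEM with 1 mg/mL fatty acid-free BSA and 10 mM HEPES, then given 30 µM test compound or vehicle for 30 min.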
# T1 sequence (P34972 whole entry Q63R/D356A/D359A): as the sequence (P34972 whole entry Q63R) above, with D356A, D359A counted along it
compound,measurement,setting,value
CCCCCCC(C)(C)c1ccc([C@@H]2C[C@H](O)CC[C@H]2CCCO)c(O)c1 [CP55940],attenuation of G protein dissociation by addition of β-arrestin 2,CB2 D356A/D359A [1]; 1-μM CP55940,over 50%
same,G protein dissociation at 1 μM CP55940,"CB2 D356A/D359A [1]; HEK 293 cells, + β-arrestin 2",−91.91 (4.94) ΔBRET.s
same,"G protein dissociation at 1 μM CP55940, % mock","CB2 D356A/D359A [1]; HEK 293 cells, + β-arrestin 2",49.37 (2.63) % mock
same,"Span, G protein dissociation","CB2 D356A/D359A [1]; HEK 293 cells, mock",−186.32 (4.70) ^* ΔBRET.s
same,"Span, β-arrestin 1 translocation to CB2",CB2 [2]; coexpression of GRK1,86.32 (2.74) ^* ΔBRET.s
same,"Span, β-arrestin 1 translocation to CB2",CB2 [2]; coexpression of GRK2,79.90 (3.34) ^* ΔBRET.s
same,"Span, β-arrestin 1 translocation to CB2",CB2 [2]; coexpression of GRK3,79.51 (2.33) ^* ΔBRET.s
same,"Span, β-arrestin 1 translocation to CB2",CB2 [2]; coexpression of GRK4,64.47 (1.90) ΔBRET.s
same,"Span, β-arrestin 1 translocation to CB2",CB2 [2]; coexpression of GRK5,70.53 (2.52) ΔBRET.s
same,"Span, β-arrestin 1 translocation to CB2",CB2 [2]; coexpression of GRK6,66.73 (3.12) ΔBRET.s
same,"Span, β-arrestin 1 translocation to CB2",CB2 [2]; mock (no GRK),63.07 (4.10) ΔBRET.s
same,"Span, β-arrestin 2 translocation, CB2 D351A/D354A/D356A/D359A",[3]; coexpression of GRK2,194.18 (13.37) ^* ΔBRET.s
same,"Span, β-arrestin 2 translocation, CB2 D351A/D354A/D356A/D359A",[3]; coexpression of GRK3,180.16 (13.23) ^* ΔBRET.s
same,"Span, β-arrestin 2 translocation, CB2 D351A/D354A/D356A/D359A",[3]; mock,142.57 (8.39)^◊ ΔBRET.s
same,increase of β-arrestin 2 translocation response versus mock,[3]; coexpression of GRK2,36%
same,increase of β-arrestin 2 translocation response versus mock,[3]; coexpression of GRK3,26%
same,reduction of β-arrestin 2 translocation response versus wild-type CB2,[3]; mock,36%
same,"Span, β-arrestin 2 translocation, CB2 D356A/D359A",CB2 D356A/D359A [4]; coexpression of GRK2,161.84 (5.06) ΔBRET.s
same,"Span, β-arrestin 2 translocation, CB2 D356A/D359A",CB2 D356A/D359A [4]; coexpression of GRK3,188.04 (8.90) ΔBRET.s
same,"Span, β-arrestin 2 translocation, CB2 D356A/D359A",CB2 D356A/D359A [4]; mock,170.18 (6.70)^◊ ΔBRET.s
same,reduction in efficacy of β-arrestin 2 translocation versus wild-type CB2,CB2 D356A/D359A [4]; mock,24%
same,G protein dissociation at 1 μM CP55940,[5]; + GRK3,−267.49 (4.62)^ⱡ ΔBRET.s
same,G protein dissociation at 1 μM CP55940,[5]; + β-arrestin 2,−165.31 (10.19)^◊ ΔBRET.s
same,"G protein dissociation at 1 μM CP55940, % mock",[5]; + β-arrestin 2,67.29 (4.02)^◊ % mock
same,G protein dissociation at 1 μM CP55940,[5]; + β-arrestin 2 + GRK3,−155.77 (3.82)^◊ ΔBRET.s
same,"Span, G protein dissociation",[5]; mock,−246.10 (6.75) ^* ΔBRET.s
same,attenuation of G protein dissociation by addition of β-arrestin 2,Wild-type CB2; 1-μM CP55940,over 50%
same,G protein dissociation at 1 μM CP55940,"Wild-type CB2; HEK 293 cells, + GRK3",−226.64 (5.63) ΔBRET.s
same,G protein dissociation at 1 μM CP55940,"Wild-type CB2; HEK 293 cells, + β-arrestin 2",−97.47 (3.67) ΔBRET.s
same,"G protein dissociation at 1 μM CP55940, % mock","Wild-type CB2; HEK 293 cells, + β-arrestin 2",45.28 (2.15) % mock
same,G protein dissociation at 1 μM CP55940,"Wild-type CB2; HEK 293 cells, + β-arrestin 2 + GRK3",−91.65 (4.04) ΔBRET.s
same,"Span, G protein dissociation","Wild-type CB2; HEK 293 cells, mock",−216.50 (8.58) ΔBRET.s
same,"Span, β-arrestin 2 translocation to CB2","CB2 [6]; coexpression of GRK1, Table 2",183.2 (11.32) ΔBRET.s
same,"Span, β-arrestin 2 translocation to CB2","CB2 [6]; coexpression of GRK2, Table 2",164.3 (16.29) ^* ΔBRET.s
same,"Span, β-arrestin 2 translocation, wild-type CB2","CB2 [6]; coexpression of GRK2, Table 3 (mutant experiments)",174.54 (11.90) ^* ΔBRET.s
same,"Span, β-arrestin 2 translocation to CB2","CB2 [6]; coexpression of GRK3, Table 2",155.0 (9.91) ^* ΔBRET.s
same,"Span, β-arrestin 2 translocation, wild-type CB2","CB2 [6]; coexpression of GRK3, Table 3 (mutant experiments)",210.00 (2.53) ^* ΔBRET.s
same,"Span, β-arrestin 2 translocation to CB2","CB2 [6]; coexpression of GRK4, Table 2",176.9 (8.00) ΔBRET.s
same,"Span, β-arrestin 2 translocation to CB2","CB2 [6]; coexpression of GRK5, Table 2",156.0 (6.71) ^* ΔBRET.s
same,"Span, β-arrestin 2 translocation to CB2","CB2 [6]; coexpression of GRK6, Table 2",160.6 (8.71) ΔBRET.s
same,"Span, β-arrestin 2 translocation to CB2","CB2 [6]; mock (no GRK), Table 2",190.2 (12.38) ΔBRET.s
same,"Span, β-arrestin 2 translocation, wild-type CB2","CB2 [6]; mock, Table 3 (mutant experiments)",222.91 (6.17) ΔBRET.s
same,lowering of efficacy of β-arrestin 2 translocation by GRK coexpression,"CB2 [6]; coexpression of GRK2, GRK3 and GRK5 versus mock",10–20%
same,attenuation of G protein dissociation by addition of β-arrestin 2,CB2 D351A/D354A [7]; 1-μM CP55940,over 50%
same,G protein dissociation at 1 μM CP55940,"CB2 D351A/D354A [7]; HEK 293 cells, + β-arrestin 2",−97.62 (4.27) ΔBRET.s
same,"G protein dissociation at 1 μM CP55940, % mock","CB2 D351A/D354A [7]; HEK 293 cells, + β-arrestin 2",47.86 (1.69) % mock
same,"Span, G protein dissociation","CB2 D351A/D354A [7]; HEK 293 cells, mock",−204.02 (5.54) ΔBRET.s
same,"Span, β-arrestin 2 translocation, CB2 D351A/D354A",CB2 D351A/D354A [8]; coexpression of GRK2,147.34 (2.60) ^* ΔBRET.s
same,"Span, β-arrestin 2 translocation, CB2 D351A/D354A",CB2 D351A/D354A [8]; coexpression of GRK3,147.06 (10.88) ΔBRET.s
same,"Span, β-arrestin 2 translocation, CB2 D351A/D354A",CB2 D351A/D354A [8]; mock,132.61 (6.99)^◊ ΔBRET.s
same,reduction in efficacy of β-arrestin 2 translocation versus wild-type CB2,CB2 D351A/D354A [8]; mock,41%
Cn1c(CNc2cccc(C(=O)NCc3ccccc3C(F)(F)F)c2)nnc1-c1ccncc1 [compound 101],reduction of β-arrestin 2 translocation to CB2,endogenous GRK2/3; stimulation with 1-μM AMB-FUBINACA,approximately 15%
same,reduction of β-arrestin 2 translocation to CB2,endogenous GRK2/3; stimulation with 10-μM CP55940,approximately 15%
same,reduction of β-arrestin 2 translocation to CB2,endogenous GRK2/3; stimulation with […] 2-AG,approximately 15%
